Activity calls are given as the source filed them. No cut-off for these calls is given here.
How the values were obtained:
BaF3 [1] = assay: Antiproliferative activity against mouse BaF3 cells expressing Tel-FGFR1 assessed as cell growth inhibition measured after 72 hrs by celltiter-glo reagent based assay; assay type: functional; settings: BaF3, 72 h
Summary of the method: (§1)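 Ba/F3 cells stably expressing cytoplasmic TEL-FGFR1, -2, -3 or -4 fusions were treated in 96-well format, final DMSO 0.1%, for 72 h. Viability read by CellTiter-Glo luminescence after 10 min at room temperature. Inhibition calculated from blank- and control-corrected RLU; IC50 from 4-parameter concentration–response fit.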

[2] = molecular target: Fibroblast growth factor receptor 2 (Homo sapiens) (UniProt P21802); assay: Induction of FGFR2 receptor internalization in human KATO III stomach cancer cell line at 100 nM measured for 6 hrs by immunofluorescence assay; assay type: cell-based; settings: filed as activator
Summary of the method: (§2)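 KATO III cells treated with 100 nM for 3 or 6 h, fixed in 2% formaldehyde 2 min, blocked 5% BSA 1 h, anti-FGFR2 overnight, Alexa Fluor 488 secondary 1 h, DAPI 10 min; imaged by fluorescence microscopy.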

[3] = Toxicity in BALB/c mouse xenografted with human SNU-16 cells assessed as body weight loss at 20 mg/kg, po administered for 15 days and measured on day 2; assay type: organism-based; settings: in vivo, 48 h, time 2 day
Summary of the method: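 Female BALB/c nude mice, 5 weeks old (20–22 g), carried subcutaneous SNU-16 xenografts in the right flank. Dosing began at mean tumor volume 50–100 mm3, after randomization by body weight, n = 5. Mice received 20 mg/kg/day by gavage in 0.5% CMC-Na, QD for 15 d, with vehicle controls. Body weight was measured every 2 days.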

[4] = Hepatotoxicity in ICR mouse assessed as effect on AST level at 20 mg/kg, po measured for 30 days; assay type: toxicity, organism-based; settings: in vivo, 720 h, time 30 day
Summary of the method: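 ICR mice given 20 mg/kg/day orally for 30 days (n = 6), vehicle controls; mortality and clinical signs checked daily, then AST/ALT and creatinine, organ weights, haematology and H&E of heart, liver, spleen, lung, kidney.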

BaF3 [5] = assay: Antiproliferative activity against mouse BaF3 cells expressing Tel-FGFR2 assessed as cell growth inhibition measured after 72 hrs by celltiter-glo reagent based assay; assay type: functional; settings: BaF3, 72 h; summary of the method: as §1
[6] = Volume of distribution at steady state in mice at 3 mg/kg, iv measured at 0.083 to 24 hrs by LC-MS/MS analysis; settings: mouse, in vivo, read-out: Vdss
[7] = Oral bioavailability in mice at 20 mg/kg measured at 0.25 to 24 hrs by LC-MS/MS analysis; settings: mouse, in vivo
[8] = molecular target: T1, Protein cereblon/Fibroblast growth factor receptor 2 (Homo sapiens, UniProt P21802+Q96SW2); assay: PROTAC activity at CRBN/FGFR2 in human KATO III stomach cancer cell line assessed as FGFR2 degradation measured for 6 hrs in presence of MG132 by immunoblot analysis; assay type: cell-based
Summary of the method: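 KATO III cells were pretreated with 1 μM proteasome inhibitor (MG132 or bortezomib), then exposed to degrader at 100 nM for 6 h. FGFR2 was read by immunoblot against β-actin loading, with ECL detection.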

[9] = Toxicity in ICR mouse assessed as change in liver weight at 20 mg/kg, po measured for 30 days; assay type: organism-based; settings: in vivo, 720 h, time 30 day
Summary of the method: (§3)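 ICR mice (n = 6) were dosed orally at 20 mg/kg/day for 30 days, alongside vehicle-treated controls. Mortality and clinical signs were checked daily. At the end, body and organ weights were recorded. Heart, liver, spleen, lung and kidney were examined by hematoxylin and eosin staining.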

[10] = test system: KATO III stomach cancer cell line; assay: Antiproliferative activity against human KATO III stomach cancer cell line assessed as reduction in cell viability measured for 72 hrs by celltiter-glo reagent based assay; assay type: functional
Summary of the method: (§4)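 Cancer lines KATO III, SNU16, NCI-H716, NCI-H1975, MV-4-11 and HEK293T treated 72 h; antiproliferative IC50 given as mean ± s.d. from three independent biological experiments.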

[11] = Cmax in mouse at 20 mg/kg, po measured at 0.25 to 24 hrs by LC-MS/MS analysis; settings: in vivo
SNU-16 = assay: Antitumor activity against human SNU-16 cells xenografted in BALB/c nude mouse assessed as tumor growth inhibition at 20 mg/kg, po administered for 15 days and measured on day 2; assay type: functional; settings: SNU-16, 48 h, time 2 day, read-out: TGI
Summary of the method: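 Female BALB/c nude mice, 5 weeks old (20–22 g), s.c. right-flank SNU-16 implants, randomized by body weight into groups (n = 5) once tumours reached 50–100 mm3. Dosing 20 mg/kg/day intragastric in 0.5% CMC-Na for 15 d; vehicle controls. Tumour width and length measured every 2 days; tumours harvested 4 h after last dose and lysates immunoblotted for pFGFR, FGFR2, pPLCγ, pErk.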

[12] = molecular target: T1, Protein cereblon/Fibroblast growth factor receptor 2; assay: PROTAC activity at CRBN/FGFR2 in human KATO III stomach cancer cell line assessed as FGFR2 degradation measured for 6 hrs by immunoblot analysis; assay type: cell-based
Summary of the method: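 KATO III cells treated for 6 h at the stated concentrations, added from 10 mM DMSO stocks (final DMSO below 0.5%). Cells were washed with PBS and lysed in 2× loading buffer, then run on SDS-PAGE and blotted to PVDF. Anti-FGFR2 was applied overnight at 4 °C, with ECL detection. FGFR2 was expressed as FGFR2/β-actin, normalized to DMSO-treated cells, from three independent biological experiments.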

[13] = Toxicity in ICR mouse assessed as change in spleen weight at 20 mg/kg, po measured for 30 days; assay type: organism-based; settings: in vivo, 720 h, time 30 day; summary of the method: as §3
BaF3 [14] = assay: Antiproliferative activity against mouse BaF3 cells expressing Tel-FGFR4 assessed as cell growth inhibition measured after 72 hrs by celltiter-glo reagent based assay; assay type: functional; settings: BaF3, 72 h; summary of the method: as §1
MV4-11 = assay: Antiproliferative activity against human MV4-11 cells assessed as reduction in cell viability measured for 72 hrs by celltiter-glo reagent based assay; assay type: functional; settings: MV4-11, 72 h; summary of the method: as §4
[15] = molecular target: Tyrosine-protein kinase ABL1 (Homo sapiens) (UniProt P00519); assay: Inhibition of human ABL1 at 1000 nM by KINOMEscan analysis relative to control
[16] = Half life in Sprague-Dawley rat at 3 mg/kg, iv measured at 0.083 to 24 hrs by LC-MS/MS analysis; assay type: ADME, organism-based; settings: in vivo, time 0.083-24 hrs
Summary of the method: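 Male Sprague Dawley rats, single dose i.v. 3 mg/kg or p.o. 20 mg/kg in 10% Solutol, 85% (10% HP-β-CD in saline), 5% DMSO, pH adjusted to 9–10.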

[17] = molecular target: Fibroblast growth factor receptor 2 (Homo sapiens) (UniProt P21802); assay: Inhibition of partial length human FGFR2 at 1000 nM by KINOMEscan analysis relative to control
Summary of the method: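 97-kinase scanEDGE panel screened at 1000 nM; results reported as % Ctrl, lower values meaning stronger inhibition.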

[18] = molecular target: Fibroblast growth factor receptor 2 (Homo sapiens) (UniProt P21802); assay: Induction of FGFR2 receptor relocalization in human KATO III stomach cancer cell line at 100 nM measured for 3 hrs by immunofluorescence assay; assay type: cell-based; settings: filed as activator; summary of the method: as §2

Sequence of Fibroblast growth factor receptor 2 (Homo sapiens) (P21802 22-821 limits assumed): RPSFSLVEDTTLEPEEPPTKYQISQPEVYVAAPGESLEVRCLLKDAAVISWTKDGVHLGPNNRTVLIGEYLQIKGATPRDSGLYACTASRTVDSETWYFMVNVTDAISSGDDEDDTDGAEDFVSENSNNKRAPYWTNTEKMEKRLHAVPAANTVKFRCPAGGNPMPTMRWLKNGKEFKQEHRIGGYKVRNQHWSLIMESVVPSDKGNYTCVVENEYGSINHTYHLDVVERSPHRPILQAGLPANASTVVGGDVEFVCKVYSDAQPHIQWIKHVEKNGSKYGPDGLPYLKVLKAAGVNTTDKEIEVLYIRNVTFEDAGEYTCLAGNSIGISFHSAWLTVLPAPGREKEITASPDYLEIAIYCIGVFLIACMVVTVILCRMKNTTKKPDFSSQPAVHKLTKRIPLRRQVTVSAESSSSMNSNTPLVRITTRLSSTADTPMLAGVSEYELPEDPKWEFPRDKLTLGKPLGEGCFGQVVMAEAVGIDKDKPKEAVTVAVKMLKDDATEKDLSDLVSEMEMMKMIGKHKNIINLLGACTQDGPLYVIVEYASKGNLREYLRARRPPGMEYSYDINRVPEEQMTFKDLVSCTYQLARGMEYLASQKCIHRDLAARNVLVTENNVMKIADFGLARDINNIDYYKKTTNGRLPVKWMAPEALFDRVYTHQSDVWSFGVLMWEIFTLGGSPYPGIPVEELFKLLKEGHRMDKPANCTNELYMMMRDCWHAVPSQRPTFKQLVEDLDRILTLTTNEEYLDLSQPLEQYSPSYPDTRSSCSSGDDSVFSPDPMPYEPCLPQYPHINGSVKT
T1 sequence (P21802 22-821 limits assumed): as above
T1 sequence (Q96SW2 whole entry partner): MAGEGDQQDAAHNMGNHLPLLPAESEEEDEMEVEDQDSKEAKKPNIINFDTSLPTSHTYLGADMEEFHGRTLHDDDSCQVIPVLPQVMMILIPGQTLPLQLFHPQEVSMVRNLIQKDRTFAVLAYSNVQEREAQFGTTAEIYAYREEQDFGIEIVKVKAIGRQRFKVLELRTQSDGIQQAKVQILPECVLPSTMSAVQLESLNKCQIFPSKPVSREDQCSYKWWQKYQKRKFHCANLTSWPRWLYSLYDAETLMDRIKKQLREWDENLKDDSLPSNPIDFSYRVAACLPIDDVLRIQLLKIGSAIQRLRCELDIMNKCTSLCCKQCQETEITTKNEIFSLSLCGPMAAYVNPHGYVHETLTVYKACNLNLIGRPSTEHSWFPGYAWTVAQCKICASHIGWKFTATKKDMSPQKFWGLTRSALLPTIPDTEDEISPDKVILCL
Sequence of Tyrosine-protein kinase ABL1 (Homo sapiens) (P00519 whole entry): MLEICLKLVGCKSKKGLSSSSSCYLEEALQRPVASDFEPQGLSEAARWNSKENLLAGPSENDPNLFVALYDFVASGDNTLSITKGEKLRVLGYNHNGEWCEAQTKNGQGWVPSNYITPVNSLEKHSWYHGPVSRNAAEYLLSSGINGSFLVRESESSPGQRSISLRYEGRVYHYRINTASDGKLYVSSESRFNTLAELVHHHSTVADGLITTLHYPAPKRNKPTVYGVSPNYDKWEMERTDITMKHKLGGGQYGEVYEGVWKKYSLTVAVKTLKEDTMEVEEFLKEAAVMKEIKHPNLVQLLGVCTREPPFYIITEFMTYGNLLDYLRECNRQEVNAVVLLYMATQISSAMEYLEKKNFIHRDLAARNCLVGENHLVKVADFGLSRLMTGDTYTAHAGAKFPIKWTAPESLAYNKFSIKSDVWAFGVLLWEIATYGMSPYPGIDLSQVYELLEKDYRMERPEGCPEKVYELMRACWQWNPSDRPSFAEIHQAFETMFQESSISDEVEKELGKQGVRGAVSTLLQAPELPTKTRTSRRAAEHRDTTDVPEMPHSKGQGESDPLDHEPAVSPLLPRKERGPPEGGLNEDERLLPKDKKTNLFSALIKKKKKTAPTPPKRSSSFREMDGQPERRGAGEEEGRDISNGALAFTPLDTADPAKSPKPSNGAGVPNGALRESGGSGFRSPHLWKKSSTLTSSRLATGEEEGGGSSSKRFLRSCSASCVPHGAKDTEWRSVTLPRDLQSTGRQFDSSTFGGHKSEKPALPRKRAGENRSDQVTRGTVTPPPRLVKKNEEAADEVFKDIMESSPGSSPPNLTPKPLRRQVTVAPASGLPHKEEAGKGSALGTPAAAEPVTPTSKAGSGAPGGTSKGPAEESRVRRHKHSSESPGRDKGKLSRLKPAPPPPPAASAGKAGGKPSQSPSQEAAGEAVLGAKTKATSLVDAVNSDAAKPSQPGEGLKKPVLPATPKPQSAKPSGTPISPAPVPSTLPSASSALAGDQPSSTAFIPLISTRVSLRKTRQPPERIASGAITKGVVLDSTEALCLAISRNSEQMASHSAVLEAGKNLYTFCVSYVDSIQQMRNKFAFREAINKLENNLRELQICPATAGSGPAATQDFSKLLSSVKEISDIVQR

- IC50 (BaF3 [1]): 0.125 µM
- Activity [2]: Active
- IC50 (BaF3 [5]): 0.0103 µM
- Vd [6]: 6.23 L/kg
- bioavailability [7]: 13.1%
- Activity [8]: inactive
- IC50 [10]: 0.0291 µM
- Cmax [11]: 82.1 ng/mL
- Activity [12]: inactive
- IC50 (BaF3 [14]): > 10 µM
- IC50 (MV4-11): > 10 µM
- inhibition [15]: 47%
- half-life [16]: 58.2 min
- inhibition [17]: 87%
- Activity [18]: Active
SMILES: COc1cc(OC)c(Cl)c(NC(=O)N(C)c2cc(Nc3ccc(N4CCN(C(=O)C5CCN(c6ccc7c(c6)C(=O)N(C6CCC(=O)NC6=O)C7=O)CC5)CC4)cc3)ncn2)c1Cl (stereo not given)
- Activity [3]: Non-Toxic
- Activity [4]: Non-Toxic
- Activity [9]: Non-Toxic
- inhibition in vivo at 20 mg/kg (SNU-16): 63.1%
- Activity [13]: Non-Toxic

From ChEMBL document CHEMBL5338796, “Discovery of a Selective and Orally Bioavailable FGFR2 Degrader for Treating Gastric Cancer” (J Med Chem, 2023)
